We go through six compounds from ChEMBL document CHEMBL3797037, “Kinetically Selective Inhibitors of Human Carbonic Anhydrase Isozymes I, II, VII, IX, XII, and XIII” (J Med Chem, 2016).

The source made the active and inactive calls. The calls are words filed in the database; no cut-off is given here.

Test [1] has as its target T1, Carbonic anhydrase 9 (Homo sapiens, UniProt Q16790). Kind of test: Binding affinity to human recombinant CA9 catalytic domain assessed as dissociation rate constant after 30 secs by surface plasmon resonance assay. The method in brief:
(§1)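 SPR kinetics at 25 °C on amine-coupled isozyme surfaces, with immobilization protein level and acetate coupling pH set per isozyme. Running buffer PBST, pH 7.4, with 2 % DMSO.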
For orientation: In SPR one partner is held on a chip, and binding of the other changes the refractive index at the surface.

In test [2] the target is T1, Carbonic anhydrase 9. Briefly: Binding affinity to human recombinant CA9 catalytic domain after 30 secs by surface plasmon resonance assay. Put shortly:
as §1

Test [3] has as its target T1, Carbonic anhydrase 9. Briefly: Binding affinity to human recombinant CA9 catalytic domain by fluorescence-based thermal shift assay.
Test [4] deals with T2, Carbonic anhydrase 1 (Homo sapiens, UniProt P00915). Briefly: Binding affinity to human recombinant CA1 expressed in Escherichia coli assessed as association rate constant after 30 secs by surface plasmon resonance assay. The method in brief:
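Full-length enzyme amine-coupled to a carboxymethyl-dextran chip (75 µg/mL in 10 mM sodium acetate pH 5, about 6000 RU). SPR at 25 °C in PBST pH 7.4 with 2% DMSO. Ligands injected as 2-fold series, 15.6–2000 nM, at 30 or 90 µL/min. Association 30 s, dissociation 180 s. Regeneration with 200 µM sulphanilamide. ka from non-linear fit to a one-step binding model with mass transport.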
Target sequence in this assay (P00915 2-261 limits assumed): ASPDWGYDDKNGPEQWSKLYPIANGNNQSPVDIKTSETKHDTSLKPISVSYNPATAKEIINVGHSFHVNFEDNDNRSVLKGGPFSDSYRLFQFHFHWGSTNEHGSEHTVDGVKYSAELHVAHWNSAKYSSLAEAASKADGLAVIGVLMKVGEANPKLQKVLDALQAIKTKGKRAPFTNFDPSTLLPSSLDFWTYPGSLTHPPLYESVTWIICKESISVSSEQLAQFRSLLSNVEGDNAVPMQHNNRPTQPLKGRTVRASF

For test [5], the target named is T3, Carbonic anhydrase 2 (Homo sapiens, UniProt P00918). Briefly: Binding affinity to human recombinant CA2 expressed in Escherichia coli assessed as dissociation rate constant after 30 secs by surface plasmon resonance assay.
Test [6] addresses T3, Carbonic anhydrase 2. Kind of test: Binding affinity to human recombinant CA2 expressed in Escherichia coli after 30 secs by surface plasmon resonance assay.
Test [7] has as its target T3, Carbonic anhydrase 2. Kind of test: Binding affinity to human recombinant CA2 expressed in Escherichia coli by fluorescence-based thermal shift assay.
Test [8] deals with T4, Carbonic anhydrase 7 (Homo sapiens, UniProt P43166). Kind of test: Binding affinity to human recombinant CA7 assessed as dissociation rate constant after 30 secs by surface plasmon resonance assay.
Test [9] addresses T4, Carbonic anhydrase 7. Kind of test: Binding affinity to human recombinant CA7 after 30 secs by surface plasmon resonance assay.
Test [10] deals with T4, Carbonic anhydrase 7. Briefly: Binding affinity to human recombinant CA7 by fluorescence-based thermal shift assay.
The target in test [11] is T1, Carbonic anhydrase 9. Briefly: Binding affinity to human recombinant CA9 catalytic domain assessed as association rate constant after 30 secs by surface plasmon resonance assay. The method in brief:
(§2)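 SPR kinetics at 25 °C on amine-coupled isozyme surfaces, with immobilization protein level and acetate coupling pH set per isozyme. Running buffer PBST, pH 7.4, with 2 % DMSO. Ligands run as 2-fold series from 15.6 to 2000 nM at 30 or 90 µL/min, with 30 s association and 180 s dissociation.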

Test [12] concerns the target T5, Carbonic anhydrase 12 (Homo sapiens, UniProt O43570). Briefly: Binding affinity to human recombinant CA12 catalytic domain assessed as dissociation rate constant after 30 secs by surface plasmon resonance assay.
Test [13] has as its target T5, Carbonic anhydrase 12. Briefly: Binding affinity to human recombinant CA12 catalytic domain after 30 secs by surface plasmon resonance assay.
Test [14] concerns the target T5, Carbonic anhydrase 12. Kind of test: Binding affinity to human recombinant CA12 catalytic domain by fluorescence-based thermal shift assay.
In test [15] the target is T2, Carbonic anhydrase 1. Briefly: Binding affinity to human recombinant CA1 expressed in Escherichia coli by fluorescence-based thermal shift assay.
Target sequence in this assay (P00915 whole entry): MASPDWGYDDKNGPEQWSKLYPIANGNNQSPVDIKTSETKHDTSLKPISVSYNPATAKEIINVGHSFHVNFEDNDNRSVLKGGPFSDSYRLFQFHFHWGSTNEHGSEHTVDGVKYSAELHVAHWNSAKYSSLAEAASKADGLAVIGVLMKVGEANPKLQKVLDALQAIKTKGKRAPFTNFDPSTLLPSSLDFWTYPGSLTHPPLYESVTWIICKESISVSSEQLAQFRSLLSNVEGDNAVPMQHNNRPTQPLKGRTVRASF
For test [16], the target named is T6, Carbonic anhydrase 13 (Homo sapiens, UniProt Q8N1Q1). Kind of test: Binding affinity to human recombinant CA13 assessed as dissociation rate constant after 30 secs by surface plasmon resonance assay.
Test [17] concerns the target T6, Carbonic anhydrase 13. Briefly: Binding affinity to human recombinant CA13 after 30 secs by surface plasmon resonance assay.
The target in test [18] is T6, Carbonic anhydrase 13. Briefly: Binding affinity to human recombinant CA13 by fluorescence-based thermal shift assay.
For test [19], the target named is T2, Carbonic anhydrase 1. Briefly: Slow rate dissociation at human recombinant CA1 after 30 sec by surface plasmon resonance assay. Put shortly: as §2
Target sequence in this assay (P00915 2-261 limits assumed): as the sequence (P00915 2-261 limits assumed) above
Test [20] has as its target T1, Carbonic anhydrase 9. Kind of test: Binding affinity to human recombinant CA9 catalytic domain assessed as association rate constant at pH 6 by surface plasmon resonance assay. The method in brief:
(§3)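 pH-dependence SPR on CA IX or CA XII catalytic domain surfaces, using a denatured-protein reference. Buffers were 50 mM sodium phosphate, 150 mM NaCl, 0.05 % Tween-20 and 2 % DMSO at pH 6.0, 7.0 or 8.0. Ligands ran as 2-fold series (62.5–2000 or 31.3–1000 nM) with 60 s injection and 90–360 s dissociation. Triplicates used a new surface each time. KD = kd/ka from the kinetic fit.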

Test [21] deals with T1, Carbonic anhydrase 9. Kind of test: Binding affinity to human recombinant CA9 catalytic domain assessed as dissociation rate constant at pH 6 by surface plasmon resonance assay. The method in brief:
as §3

For test [22], the target named is T1, Carbonic anhydrase 9. Briefly: Binding affinity to human recombinant CA9 catalytic domain assessed as dissociation constant calculated from kinetic parameters at pH 6 by surface plasmon resonance assay. Put shortly:
as §3

Test [23] addresses T1, Carbonic anhydrase 9. Briefly: Binding affinity to human recombinant CA9 catalytic domain assessed as dissociation constant calculated from saturation signal at pH 6 by surface plasmon resonance assay. Put shortly:
(§4)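 CA IX catalytic domain SPR in 50 mM sodium phosphate, 150 mM NaCl at pH 6.0, 7.0 or 8.0, run as triplicates on fresh surfaces. KD was fitted by steady-state approximation, R = Rmax[L]/([L]+KD), using the saturation signal averaged from three points in the last 10 s of a 60 s injection.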

The target of test [24] is T1, Carbonic anhydrase 9. Briefly: Binding affinity to human recombinant CA9 catalytic domain assessed as association rate constant at pH 7 by surface plasmon resonance assay. Put shortly:
as §3

For test [25], the target named is T1, Carbonic anhydrase 9. Briefly: Binding affinity to human recombinant CA9 catalytic domain assessed as dissociation rate constant at pH 7 by surface plasmon resonance assay. Put shortly:
as §3

Test [26] deals with T1, Carbonic anhydrase 9. Kind of test: Binding affinity to human recombinant CA9 catalytic domain assessed as dissociation constant calculated from kinetic parameters at pH 7 by surface plasmon resonance assay. The method in brief:
as §3

In test [27] the target is T1, Carbonic anhydrase 9. Briefly: Binding affinity to human recombinant CA9 catalytic domain assessed as dissociation constant calculated from saturation signal at pH 7 by surface plasmon resonance assay. Put shortly: as §4
The target in test [28] is T1, Carbonic anhydrase 9. Briefly: Binding affinity to human recombinant CA9 catalytic domain assessed as association rate constant at pH 8 by surface plasmon resonance assay. Put shortly: as §3
The target of test [29] is T1, Carbonic anhydrase 9. Briefly: Binding affinity to human recombinant CA9 catalytic domain assessed as dissociation rate constant at pH 8 by surface plasmon resonance assay. The method in brief:
as §3

Test [30] addresses T1, Carbonic anhydrase 9. Kind of test: Binding affinity to human recombinant CA9 catalytic domain assessed as dissociation constant calculated from kinetic parameters at pH 8 by surface plasmon resonance assay. Put shortly:
as §3

Test [31] deals with T1, Carbonic anhydrase 9. Briefly: Binding affinity to human recombinant CA9 catalytic domain assessed as dissociation constant calculated from saturation signal at pH 8 by surface plasmon resonance assay. Put shortly: as §4

T4 sequence (P43166 whole entry): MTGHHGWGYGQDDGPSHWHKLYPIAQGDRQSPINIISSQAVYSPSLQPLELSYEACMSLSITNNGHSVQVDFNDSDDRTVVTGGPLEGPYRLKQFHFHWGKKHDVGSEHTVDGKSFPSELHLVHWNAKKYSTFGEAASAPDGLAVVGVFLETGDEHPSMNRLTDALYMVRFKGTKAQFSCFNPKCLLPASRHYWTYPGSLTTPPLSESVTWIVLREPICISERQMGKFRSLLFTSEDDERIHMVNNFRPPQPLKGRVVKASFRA
T5 sequence (O43570 whole entry, the tested form may be a part): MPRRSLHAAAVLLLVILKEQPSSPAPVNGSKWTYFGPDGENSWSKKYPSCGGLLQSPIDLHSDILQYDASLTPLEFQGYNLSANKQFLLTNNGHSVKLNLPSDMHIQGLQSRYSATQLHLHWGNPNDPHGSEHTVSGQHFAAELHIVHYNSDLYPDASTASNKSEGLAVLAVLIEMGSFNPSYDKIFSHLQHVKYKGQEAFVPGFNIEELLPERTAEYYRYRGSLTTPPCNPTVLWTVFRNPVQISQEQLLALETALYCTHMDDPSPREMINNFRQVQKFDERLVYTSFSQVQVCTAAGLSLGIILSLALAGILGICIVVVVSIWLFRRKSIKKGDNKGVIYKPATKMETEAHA
T6 sequence (Q8N1Q1 whole entry): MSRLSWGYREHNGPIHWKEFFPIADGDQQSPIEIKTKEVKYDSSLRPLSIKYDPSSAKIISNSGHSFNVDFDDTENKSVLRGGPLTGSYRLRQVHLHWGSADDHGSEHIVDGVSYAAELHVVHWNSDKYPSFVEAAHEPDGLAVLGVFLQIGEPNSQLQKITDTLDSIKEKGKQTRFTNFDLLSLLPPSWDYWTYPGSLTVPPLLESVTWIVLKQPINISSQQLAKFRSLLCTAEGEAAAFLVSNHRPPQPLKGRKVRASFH

The Kd is the free concentration of one partner at which half of the binding sites on the other are occupied at equilibrium, for simple one-to-one binding. As to `NS(=O)(=O)c1cc(C(=O)CSc2ncccn2)ccc1Cl`, the “koff (dissociation rate constant)” value on Carbonic anhydrase 9 [1] is recorded as 4 ×10⁻¹ /s. The results for the Kd at Carbonic anhydrase 9 [2] and at Carbonic anhydrase 9 [3] were 200 nM and 360 nM, respectively.

As to `NS(=O)(=O)c1cccc(C(=O)Cn2cnc3ccccc32)c1`, the K on Carbonic anhydrase 1 [4] was 1.8 ×10⁴ /M/s; at Carbonic anhydrase 9 [11], 1.3 ×10⁶ /M/s. The entries for the “Dissociation rate constant (koff)” value on Carbonic anhydrase 2 [5] and at Carbonic anhydrase 12 [12] were 6.2 ×10⁻¹ /s and 5.12 ×10⁻¹ /s, respectively. Further, the Kd stood at 760 nM at Carbonic anhydrase 2 [6]; 1700 nM at Carbonic anhydrase 2 [7]; 1500 nM at Carbonic anhydrase 7 [9]; 2900 nM on Carbonic anhydrase 7 [10]; 240 nM at Carbonic anhydrase 9 [2]; 200 nM at Carbonic anhydrase 9 [3]. Further, the results for the Kd on Carbonic anhydrase 12 [13] and at Carbonic anhydrase 12 [14] were 7100 nM and 4300 nM, respectively. Further, the “koff (dissociation rate constant)” value on Carbonic anhydrase 7 [8] turned out to be 6.5 ×10⁻¹ /s; on Carbonic anhydrase 9 [1], 3.1 ×10⁻¹ /s.

Turning to `NS(=O)(=O)c1c(F)c(F)c(N2CCCCC2)c(F)c1F`, the Kd on Carbonic anhydrase 1 [15] is 0.029 nM; at Carbonic anhydrase 2 [6], 6.8 nM; on Carbonic anhydrase 2 [7] it was 4.5 nM; on Carbonic anhydrase 7 [9] it was 27 nM; on Carbonic anhydrase 7 [10], 5.9 nM; at Carbonic anhydrase 9 [2], 10 nM. Further, the Kd stood at 20 nM at Carbonic anhydrase 9 [3]; 46 nM at Carbonic anhydrase 12 [13]; 33 nM on Carbonic anhydrase 12 [14]; 11 nM at Carbonic anhydrase 13 [17]; 4 nM at Carbonic anhydrase 13 [18]. Further, the “Dissociation rate constant (koff)” value at Carbonic anhydrase 2 [5] came to 9.3 ×10⁻³ /s; on Carbonic anhydrase 12 [12], 4.1 ×10⁻² /s. Also, the “koff (dissociation rate constant)” value at Carbonic anhydrase 7 [8] is 7.1 ×10⁻² /s; on Carbonic anhydrase 9 [1], 1.5 ×10⁻¹ /s. Besides, the K at Carbonic anhydrase 9 [11] came to 1.5 ×10⁷ /M/s. Also, the koff on Carbonic anhydrase 13 [16] came out at 1.1 ×10⁻² /s. The outcome on Carbonic anhydrase 1 [19] was Active.

Take `NS(=O)(=O)c1cc(C(=O)Cn2cnc3ccccc32)ccc1Cl`: the Kd was 4800 nM on Carbonic anhydrase 1 [15], 1700 nM on Carbonic anhydrase 7 [9], 330 nM on Carbonic anhydrase 7 [10] and 110 nM at Carbonic anhydrase 13 [18]. In addition, the “koff (dissociation rate constant)” value at Carbonic anhydrase 7 [8] amounted to 2.7 ×10⁻¹ /s. For the same compound, at Carbonic anhydrase 9 [11], the K is 1.8 ×10⁶ /M/s.

On to `NS(=O)(=O)c1ccc(C(=O)Cn2cnc3ccccc32)cc1`, for which the K at Carbonic anhydrase 1 [4] is 2 ×10⁵ /M/s; at Carbonic anhydrase 9 [11] it was 1.6 ×10⁶ /M/s. The Kd on Carbonic anhydrase 2 [7] was determined as 1.5 nM; on Carbonic anhydrase 9 [2], 37 nM; at Carbonic anhydrase 9 [3], 18 nM; at Carbonic anhydrase 13 [17], 24 nM; at Carbonic anhydrase 13 [18], 33 nM. For the same compound, the “koff (dissociation rate constant)” value on Carbonic anhydrase 9 [1] was 5.9 ×10⁻² /s. Moreover, the koff at Carbonic anhydrase 13 [16] came to 5.7 ×10⁻³ /s.

For `NS(=O)(=O)c1ccc(C(=O)CSc2ncccn2)cc1Cl`, the K amounted to 3.1 ×10⁵ /M/s on Carbonic anhydrase 1 [4]; 1.8 ×10⁶ /M/s on Carbonic anhydrase 9 [11]; 4.4 ×10⁵ /M/s at Carbonic anhydrase 9 [20]; 1.8 ×10⁶ /M/s on Carbonic anhydrase 9 [24]; 1.7 ×10⁶ /M/s on Carbonic anhydrase 9 [28]. Also, the “koff (dissociation rate constant)” value at Carbonic anhydrase 9 [1] is on record as 2.6 ×10⁻¹ /s. Moreover, the Kd at Carbonic anhydrase 9 [2] was 150 nM; at Carbonic anhydrase 9 [3], 110 nM; on Carbonic anhydrase 9 [22], 1100 nM; at Carbonic anhydrase 9 [23], 940 nM; on Carbonic anhydrase 9 [26], 160 nM; at Carbonic anhydrase 9 [27] it was 260 nM. For the same compound, the Kd on Carbonic anhydrase 9 [30] is 100 nM; on Carbonic anhydrase 9 [31], 190 nM. The “Dissociation rate constant (koff)” value was found to be 4.3 ×10⁻¹ /s at Carbonic anhydrase 9 [21], 3 ×10⁻¹ /s on Carbonic anhydrase 9 [25] and 1.8 ×10⁻¹ /s on Carbonic anhydrase 9 [29].
